# Reference: article PMC5912898 (Nature chemical biology, 2017)
# Read-outs that look alike come from different tables or passages of the source.
# How the values were obtained:
# CDK9 [1] = target: T1, CDK9 (Homo sapiens, UniProt P50750); assay: Bio-AT7519 pulldown target engagement; assay type: cell-based; conditions: 6 hours, 1μM, 500nM or 250nM
# Method in brief: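 Live wildtype or CRBN−/− MOLT4 cells were exposed to DMSO or test compound for 6 h, then PBS-washed and lysed (50 mM Tris-HCl pH 8.0, 150 mM NaCl, 1% NP-40, 5 mM EDTA, 1 mM DTT, protease/phosphatase inhibitors). Clarified lysate (input sampled) was rotated overnight at 4°C with 1μM biotinylated AT7519, then captured on streptavidin resin for 3 h at 4°C. Beads were washed ×5, boiled, and immunoblotted.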
# CDK9 [2] = target: T1, CDK9; assay: Kinativ live cell chemical proteomics; assay type: cell-based; conditions: CRBN−/− MOLT4 cells, live cell treatment, 0.25μM
# Method in brief: (§1)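 Test compound was applied to intact MOLT4 cells (CRBN−/− or wildtype). Cells were then sonicated in 50 mM HEPES pH 7.5, 150 mM NaCl, 0.1% Triton X-100 with phosphatase inhibitors, and cleared. Lysate was labelled with desthiobiotin-ATP acylphosphate probe (20 μM final) for 10 min. Samples were reduced and alkylated for LC-MS/MS, and % inhibition was calculated from integrated peak areas against DMSO controls.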
# MOLT4 cells [3] = assay: Annexin V flow cytometry of apoptotic cells; assay type: cell-based, human; conditions: 250 nM, without washout
# Method in brief: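 MOLT4 cells were exposed to 250 nM test compound for 6 h, then either washed three times with media or left in compound, and collected 24 h later. Cells were PBS-washed, stained with FITC annexin V in HEPES/NaCl/CaCl₂ binding buffer (pH 7.4) at room temperature, and propidium iodide was added just before flow cytometry. Results are means ± s.d. of 3 biological replicates.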
# CDK7/CycH/MNAT1 = CDK7/CycH/MNAT1 (Homo sapiens, UniProt P50613); assay: Adapta Eu in vitro kinase assay; assay type: biochemical
# Sequence of CDK7/CycH/MNAT1 (P50613 whole entry): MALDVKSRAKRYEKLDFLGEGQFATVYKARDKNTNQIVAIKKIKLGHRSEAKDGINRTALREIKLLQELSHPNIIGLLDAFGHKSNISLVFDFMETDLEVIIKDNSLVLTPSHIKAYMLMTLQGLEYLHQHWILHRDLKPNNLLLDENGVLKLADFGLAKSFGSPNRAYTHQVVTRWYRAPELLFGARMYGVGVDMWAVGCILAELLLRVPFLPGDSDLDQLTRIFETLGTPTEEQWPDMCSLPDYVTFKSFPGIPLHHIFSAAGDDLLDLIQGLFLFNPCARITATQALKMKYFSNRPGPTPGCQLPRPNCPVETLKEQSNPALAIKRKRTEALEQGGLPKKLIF
# Sequence of CDK7/CycH/MNAT1 (P51946 whole entry partner): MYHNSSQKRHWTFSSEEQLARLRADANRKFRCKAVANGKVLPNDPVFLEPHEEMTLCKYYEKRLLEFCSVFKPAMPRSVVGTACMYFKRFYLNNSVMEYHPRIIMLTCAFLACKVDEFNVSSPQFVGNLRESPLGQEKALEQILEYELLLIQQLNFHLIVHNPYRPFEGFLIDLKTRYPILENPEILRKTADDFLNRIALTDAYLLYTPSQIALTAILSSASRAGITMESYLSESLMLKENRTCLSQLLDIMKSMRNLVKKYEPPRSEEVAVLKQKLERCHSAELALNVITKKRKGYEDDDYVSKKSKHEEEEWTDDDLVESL
# Sequence of CDK7/CycH/MNAT1 (P51948 whole entry partner): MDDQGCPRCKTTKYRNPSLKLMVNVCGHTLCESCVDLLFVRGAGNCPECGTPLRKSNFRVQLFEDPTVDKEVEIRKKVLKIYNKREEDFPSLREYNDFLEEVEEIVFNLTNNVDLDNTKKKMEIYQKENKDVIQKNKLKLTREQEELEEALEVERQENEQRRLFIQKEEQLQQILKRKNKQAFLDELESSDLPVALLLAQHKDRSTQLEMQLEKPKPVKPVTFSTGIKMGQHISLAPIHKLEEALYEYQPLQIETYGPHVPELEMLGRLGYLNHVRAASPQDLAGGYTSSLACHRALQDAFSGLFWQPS
# DYRK1B = DYRK1B (Homo sapiens, UniProt Q9Y463); assay: Kinomescan profiling; assay type: binding; conditions: 1μM
# CDK2 = CDK2 (Homo sapiens, UniProt P24941); assay: Bio-AT7519 pulldown target engagement; assay type: cell-based; conditions: wildtype and CRBN−/− MOLT4 cells, 6 hours, 1μM, 500nM or 250nM
# CDK7 = CDK7 (Homo sapiens, UniProt P50613); assay: Bio-AT7519 pulldown target engagement; assay type: cell-based; conditions: wildtype and CRBN−/− MOLT4 cells, 6 hours, 1μM, 500nM or 250nM
# Sequence of CDK7 (P50613 whole entry): as the sequence (P50613 whole entry) above
# CDK6 = CDK6 (Homo sapiens, UniProt Q00534); assay: Kinativ live cell chemical proteomics; assay type: cell-based; conditions: live cell treatment, 0.25μM
# Sequence of CDK6 (Q00534 whole entry): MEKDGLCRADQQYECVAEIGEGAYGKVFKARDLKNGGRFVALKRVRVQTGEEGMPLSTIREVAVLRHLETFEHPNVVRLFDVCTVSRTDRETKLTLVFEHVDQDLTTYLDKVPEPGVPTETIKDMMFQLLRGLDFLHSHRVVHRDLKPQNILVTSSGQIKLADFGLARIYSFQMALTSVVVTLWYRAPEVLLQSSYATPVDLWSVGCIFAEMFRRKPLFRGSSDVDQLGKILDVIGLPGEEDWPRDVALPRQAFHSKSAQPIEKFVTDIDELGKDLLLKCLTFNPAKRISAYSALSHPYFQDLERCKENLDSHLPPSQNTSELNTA
# PCTAIRE2 = PCTAIRE2 (Homo sapiens, UniProt Q00537); assay: Kinativ live cell chemical proteomics; assay type: cell-based; conditions: live cell treatment, 0.25μM
# Sequence of PCTAIRE2 (Q00537 whole entry): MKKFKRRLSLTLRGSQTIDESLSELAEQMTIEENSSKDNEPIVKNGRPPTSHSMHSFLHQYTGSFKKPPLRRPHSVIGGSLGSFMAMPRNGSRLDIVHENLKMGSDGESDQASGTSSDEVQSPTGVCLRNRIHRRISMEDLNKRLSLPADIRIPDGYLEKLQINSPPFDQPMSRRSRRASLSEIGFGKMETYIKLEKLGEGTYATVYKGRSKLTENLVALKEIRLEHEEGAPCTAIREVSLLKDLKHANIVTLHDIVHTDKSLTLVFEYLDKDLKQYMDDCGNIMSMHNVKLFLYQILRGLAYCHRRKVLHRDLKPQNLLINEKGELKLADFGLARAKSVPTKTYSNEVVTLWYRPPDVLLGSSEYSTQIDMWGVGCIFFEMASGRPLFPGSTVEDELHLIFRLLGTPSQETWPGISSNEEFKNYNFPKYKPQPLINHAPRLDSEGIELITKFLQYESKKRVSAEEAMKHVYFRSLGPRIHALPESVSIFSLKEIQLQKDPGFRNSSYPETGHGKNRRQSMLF
# PCTAIRE1,PCTAIRE3 = assay: Kinativ live cell chemical proteomics; assay type: cell-based, human; conditions: live cell treatment, 0.25μM
# CDK9 [4] = target: T1, CDK9; assay: Kinativ lysate chemical proteomics; assay type: binding; conditions: MOLT4 cell lysate, 1uM
# Method in brief: (§2)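 MOLT4 lysate (sonicated in HEPES pH 7.5/NaCl/Triton buffer, then gel-filtered) was incubated 15 min in duplicate with test compound added from a 100X DMSO stock, or with DMSO alone. Desthiobiotin-ATP acylphosphate probe (20 μM final) was then added for 10 min. Peptides were analysed by LC-MS/MS, and % inhibition was calculated as 1 − treated/control signal.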
# CDK10 [5] = target: T2, CDK10 (Homo sapiens, UniProt Q15131); assay: Kinativ lysate chemical proteomics; assay type: binding; conditions: MOLT4 cell lysate, 1uM
# T2 sequence (Q15131 whole entry): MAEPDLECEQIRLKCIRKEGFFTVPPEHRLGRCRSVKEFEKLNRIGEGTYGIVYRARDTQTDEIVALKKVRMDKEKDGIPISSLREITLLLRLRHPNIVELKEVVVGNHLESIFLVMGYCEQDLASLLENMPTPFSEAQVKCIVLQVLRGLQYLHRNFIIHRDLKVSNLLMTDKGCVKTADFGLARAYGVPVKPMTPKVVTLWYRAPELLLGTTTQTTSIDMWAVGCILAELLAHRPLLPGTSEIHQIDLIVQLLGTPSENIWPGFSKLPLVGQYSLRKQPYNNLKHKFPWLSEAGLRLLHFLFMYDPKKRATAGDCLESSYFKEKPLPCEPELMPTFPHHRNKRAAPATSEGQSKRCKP
# Method in brief: as §2
# MOLT4 cells [6] = assay: Apoptosis by immunoblot; assay type: cell-based, human; conditions: wildtype MOLT4 cells, 250 nM
# Method in brief: (§3)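 Wildtype MOLT4 cells were treated with 250 nM test compound for the indicated times. They were lysed for 30 min on ice in RIPA buffer (pH 7.4) with protease and phosphatase inhibitors and nuclease. Lysates were clarified at 21,000g for 30 min at 4°C and protein measured by BCA. Blots were detected with infrared-labelled secondary antibodies.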
# MOLT4 cells [7] = assay: Proliferation assay; assay type: cell-based, human; conditions: for IC50: read-out: proliferation IC50
# MCL-1 = MCL-1 protein level by immunoblot; assay type: cell-based, human; conditions: wildtype MOLT4 cells, 250 nM time course
# Method in brief: as §3
# [8] = test system: RNA Pol II CTD Serine 2 phosphorylation; assay: RNA Pol II CTD phosphorylation by immunoblot; assay type: cell-based, human; conditions: MOLT4 cells
# Method in brief: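 MOLT4 cells lysed on ice for 30 min in RIPA buffer (pH 7.4) with protease and phosphatase inhibitors and 2.5 U/mL nuclease. Lysate spun at 21,000g, 30 min, 4°C, and protein measured by BCA. Blots probed with anti-phospho-CTD Ser2 alongside total Pol II and tubulin. Infrared-labelled secondaries; blots imaged on Odyssey.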
# CDK9/CycT1 = CDK9/CycT1 (Homo sapiens, UniProt P50750); assay: Adapta Eu in vitro kinase assay; assay type: biochemical
# Sequence of CDK9/CycT1 (P50750 whole entry): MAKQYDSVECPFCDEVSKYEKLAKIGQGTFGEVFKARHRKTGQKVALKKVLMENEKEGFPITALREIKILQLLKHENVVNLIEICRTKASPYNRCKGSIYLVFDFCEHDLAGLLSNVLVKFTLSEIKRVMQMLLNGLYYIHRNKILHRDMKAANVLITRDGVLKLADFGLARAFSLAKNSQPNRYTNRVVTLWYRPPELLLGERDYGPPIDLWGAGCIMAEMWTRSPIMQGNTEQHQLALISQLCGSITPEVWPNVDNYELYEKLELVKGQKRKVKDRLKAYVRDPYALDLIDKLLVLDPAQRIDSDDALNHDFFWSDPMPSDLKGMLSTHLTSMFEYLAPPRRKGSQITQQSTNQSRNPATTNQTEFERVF
# Sequence of CDK9/CycT1 (O60563 whole entry partner): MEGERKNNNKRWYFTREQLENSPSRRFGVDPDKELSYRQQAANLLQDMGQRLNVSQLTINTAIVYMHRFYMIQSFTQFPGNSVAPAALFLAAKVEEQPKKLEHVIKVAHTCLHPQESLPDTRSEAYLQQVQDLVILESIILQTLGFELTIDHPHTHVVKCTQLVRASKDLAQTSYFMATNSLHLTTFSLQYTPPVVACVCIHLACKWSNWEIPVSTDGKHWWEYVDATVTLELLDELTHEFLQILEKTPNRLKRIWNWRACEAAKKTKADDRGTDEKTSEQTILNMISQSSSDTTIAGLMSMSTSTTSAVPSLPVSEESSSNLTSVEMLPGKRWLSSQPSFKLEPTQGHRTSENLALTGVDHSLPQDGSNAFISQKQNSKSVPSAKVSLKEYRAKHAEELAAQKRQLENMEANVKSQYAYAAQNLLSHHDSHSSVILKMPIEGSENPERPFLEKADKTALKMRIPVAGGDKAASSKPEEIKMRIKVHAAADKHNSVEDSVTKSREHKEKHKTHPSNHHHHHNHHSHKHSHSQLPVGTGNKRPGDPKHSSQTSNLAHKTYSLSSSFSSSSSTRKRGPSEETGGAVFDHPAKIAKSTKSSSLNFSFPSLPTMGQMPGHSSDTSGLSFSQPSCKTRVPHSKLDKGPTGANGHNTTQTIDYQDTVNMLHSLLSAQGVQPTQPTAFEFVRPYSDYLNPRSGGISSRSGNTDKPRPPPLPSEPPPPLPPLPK
# CDK9 [9] = target: T1, CDK9; assay: Kinomescan profiling; assay type: binding; conditions: 1μM
# PCTAIRE2,PCTAIRE3 = assay: Kinativ live cell chemical proteomics; assay type: cell-based, human; conditions: live cell treatment, 0.25μM
# panel of 468 kinases = assay: Kinomescan kinome selectivity profiling; assay type: binding; conditions: Kinomescan at 1μM
# GSK3A = GSK3A (Homo sapiens, UniProt P49840); assay: Kinativ live cell chemical proteomics; assay type: cell-based; conditions: live cell treatment, 0.25μM
# Sequence of GSK3A (P49840 whole entry): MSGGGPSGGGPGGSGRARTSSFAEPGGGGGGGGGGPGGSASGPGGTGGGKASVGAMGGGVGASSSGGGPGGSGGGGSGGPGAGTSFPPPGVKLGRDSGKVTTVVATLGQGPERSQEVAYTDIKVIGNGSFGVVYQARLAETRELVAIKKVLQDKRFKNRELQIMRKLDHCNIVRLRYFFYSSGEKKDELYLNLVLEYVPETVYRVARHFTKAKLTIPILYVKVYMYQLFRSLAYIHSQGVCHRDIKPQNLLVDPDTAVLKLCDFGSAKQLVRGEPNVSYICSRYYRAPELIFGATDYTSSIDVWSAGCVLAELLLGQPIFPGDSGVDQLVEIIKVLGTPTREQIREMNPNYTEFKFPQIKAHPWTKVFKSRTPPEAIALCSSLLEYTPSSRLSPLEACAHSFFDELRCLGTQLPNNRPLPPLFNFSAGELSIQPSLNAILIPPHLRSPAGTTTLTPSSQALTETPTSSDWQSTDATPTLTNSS
# Method in brief: as §1
# CDK9 [10] = target: T1, CDK9; assay: CDK9 degradation by immunoblot; assay type: cell-based
# CRBN−/− MOLT4 cells = assay: Proliferation assay; assay type: cell-based; conditions: Homo sapiens, MOLT-4, 72 h, read-out: proliferation IC50
# Method in brief: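 CRBN−/− MOLT4 cells were exposed to a range of test compound concentrations for 72 h. Viability was measured with CellTiter-Glo, and IC50 was derived by non-linear regression curve fitting.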
# CDK10 [11] = target: T2, CDK10; assay: CDK10 degradation by immunoblot; assay type: cell-based; conditions: MOLT4 cells
# Method in brief: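 MOLT4 cells treated with test compound were lysed in RIPA buffer (pH 7.4) with protease and phosphatase inhibitors and nuclease for 30 min on ice. Lysates were clarified at 21,000g for 30 min at 4°C and quantified by BCA. CDK10 was immunoblotted and detected with infrared-labelled secondary antibodies.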
# CDK2/CycA = CDK2/CycA (Homo sapiens, UniProt P24941); assay: Z'LYTE in vitro kinase assay; assay type: biochemical
# Method in brief: (§4)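 Inhibition of the recombinant cyclin-bound CDK complex was measured in a Z'LYTE kinase assay run by a contract service at the Km concentration of ATP.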
# CDK1 mRNA = assay: qPCR of mRNA levels; assay type: cell-based, human; conditions: MOLT4 cells, 250nM, 8 hours
# CDK9 [12] = target: T1, CDK9; assay: Multiplexed quantitative mass spectrometry-based proteomics; assay type: cell-based; conditions: MOLT4 cells, 250nM, 2 hours, 4512 proteins quantified
# Method in brief: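 MOLT4 cells (RPMI-1640, 10% FBS, 1% Pen/Strep, 37°C, 5% CO₂) exposed to 250nM test compound for 2 hours. Proteins labelled with 10plex TMT isobaric tags and run on an Orbitrap Fusion using SPS-MS3. Threshold of 2 peptides per protein. Log fold-change vs p-value plotted. n=3 biological replicates.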
# CDK7 mRNA = assay: qPCR of mRNA levels; assay type: cell-based, human; conditions: MOLT4 cells, 250nM, 8 hours
# CDK1/CycB = CDK1/CycB (Homo sapiens, UniProt P06493); assay: Z'LYTE in vitro kinase assay; assay type: biochemical
# Sequence of CDK1/CycB (P06493 whole entry): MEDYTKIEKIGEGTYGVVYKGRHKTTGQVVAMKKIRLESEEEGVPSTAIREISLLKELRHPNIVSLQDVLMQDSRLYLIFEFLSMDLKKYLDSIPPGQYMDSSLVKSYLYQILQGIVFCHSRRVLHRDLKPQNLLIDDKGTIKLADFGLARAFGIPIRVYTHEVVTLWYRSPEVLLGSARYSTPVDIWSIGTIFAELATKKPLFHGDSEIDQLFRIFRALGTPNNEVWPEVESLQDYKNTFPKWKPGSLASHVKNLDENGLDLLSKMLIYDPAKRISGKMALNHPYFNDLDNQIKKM
# Sequence of CDK1/CycB (P14635 whole entry partner): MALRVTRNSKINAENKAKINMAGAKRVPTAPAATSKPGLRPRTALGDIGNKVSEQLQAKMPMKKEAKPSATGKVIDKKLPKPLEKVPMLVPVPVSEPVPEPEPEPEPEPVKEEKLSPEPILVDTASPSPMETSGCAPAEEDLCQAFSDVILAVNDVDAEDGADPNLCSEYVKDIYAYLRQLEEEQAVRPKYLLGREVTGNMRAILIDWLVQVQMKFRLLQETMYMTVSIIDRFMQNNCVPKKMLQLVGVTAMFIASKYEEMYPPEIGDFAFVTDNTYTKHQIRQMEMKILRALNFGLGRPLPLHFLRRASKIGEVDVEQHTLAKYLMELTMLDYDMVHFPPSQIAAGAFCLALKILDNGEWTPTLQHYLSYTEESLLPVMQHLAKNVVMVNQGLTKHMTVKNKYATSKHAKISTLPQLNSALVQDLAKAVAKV
# Method in brief: as §4
# [13] = test system: panel of eleven different leukemia cancer cell lines; assay: Proliferation in leukemia cell line panel; assay type: cell-based
# [14] = wildtype and CRBN−/− MOLT4 cells
# [15] = 6-hour treatment then compound washout
# T1 sequence (P50750 whole entry): as the sequence (P50750 whole entry) above
compound,measurement,setting,value
COC[C@@H](C)NC1CCC(Nc2cc(-c3cccc(NCC4(C#N)CCOCC4)n3)c(Cl)cn2)CC1 (stereo partly drawn) [NVP-2],CDK9 engagement (bio-AT7519 competition),CDK9 [1]; [14],engages CDK9 in wildtype and CRBN−/− MOLT4 cells at all concentrations tested
same,percent inhibited CDK9 (Lys2) labeling,CDK9 [2],~63%
same,Annexin V positive cells,MOLT4 cells [3],~100%
same,IC50,"CDK7/CycH/MNAT1; read-out: CDK7 IC50, Km ATP",> 10000 nM
same,Kinomescan inhibition of DYRK1B,DYRK1B,greater than 99%
same,CDK2 engagement (bio-AT7519 competition),CDK2,unaffected
same,CDK7 engagement (bio-AT7519 competition),CDK7,unaffected
same,percent inhibited CDK6 (Lys2) labeling,CDK6; CRBN−/− MOLT4 cells,−8.6%
same,percent inhibited CDK6 (Lys2) labeling,CDK6; Wildtype MOLT4 cells,−10%
same,percent inhibited PCTAIRE2 (Lys2) labeling,PCTAIRE2; CRBN−/− MOLT4 cells,10.3%
same,percent inhibited PCTAIRE2 (Lys2) labeling,PCTAIRE2; Wildtype MOLT4 cells,8.1%
same,"percent inhibited PCTAIRE1,PCTAIRE3 (Lys2) labeling","PCTAIRE1,PCTAIRE3; CRBN−/− MOLT4 cells",−5.2%
same,"percent inhibited PCTAIRE1,PCTAIRE3 (Lys2) labeling","PCTAIRE1,PCTAIRE3; Wildtype MOLT4 cells",−30.5%
same,CDK9 engagement in lysate,CDK9 [4],strongly engaged
same,CDK10 engagement in lysate,CDK10 [5],strongly engaged
same,time to induction of apoptosis (PARP and Caspase-3 cleavage),MOLT4 cells [6],≤ 4 h
same,IC50,"MOLT4 cells [7]; wild-type MOLT4, 72 hours, CellTiter Glo",9 nM
same,MCL-1 protein level,MCL-1,MCL-1 loss was observed
same,phosphorylation of RNA Pol II CTD Serine 2,[8],inhibited in a concentration dependent manner
same,IC50,"CDK9/CycT1; read-out: IC50 CDK9/CycT kinase activity, Km ATP",< 0.514 nM
same,Kinomescan inhibition of CDK9,CDK9 [9],greater than 99%
same,"percent inhibited PCTAIRE2,PCTAIRE3 (Lys1) labeling","PCTAIRE2,PCTAIRE3; CRBN−/− MOLT4 cells",−15%
same,"percent inhibited PCTAIRE2,PCTAIRE3 (Lys1) labeling","PCTAIRE2,PCTAIRE3; Wildtype MOLT4 cells",−4.7%
same,S(1) score,panel of 468 kinases,0.005
same,percent inhibited GSK3A (Lys2) labeling,GSK3A; CRBN−/− MOLT4 cells,10%
same,percent inhibited GSK3A (Lys2) labeling,GSK3A; Wildtype MOLT4 cells,5.8%
"CC(C)(C)c1cnc(CSc2cnc(NC(=O)C3CCNCC3)s2)o1 [SNS-032, N-[5-[[[5-(1,1-Dimethylethyl)-2-oxazolyl]methyl]thio]-2-thiazolyl]-4-piperidinecarboxamide]",CDK9 engagement (bio-AT7519 competition),CDK9 [1]; [14],showed engagement
same,time to induction of apoptosis (PARP and Caspase-3 cleavage),MOLT4 cells [6],≤ 4 h
same,IC50,"MOLT4 cells [7]; Homo sapiens, MOLT-4, 72 h",173 nM
same,phosphorylation of RNA Pol II CTD Serine 2,[8],inhibited in a concentration dependent manner
same,"percent inhibited PCTAIRE2,PCTAIRE3 (Lys1) labeling","PCTAIRE2,PCTAIRE3; CRBN−/− MOLT4 cells",75.4%
CC(C)(C)c1cnc(CSc2cnc(NC(=O)C3CCN(CC(=O)NCCOCCOCCOCCNc4cccc5c4C(=O)N(C4CCC(=O)NC4=O)C5=O)CC3)s2)o1 (stereo not drawn) [THAL-SNS-032],CDK9 engagement (bio-AT7519 competition),CDK9 [1]; CRBN−/− MOLT4 cells only,little to no engagement
same,time for CDK9 levels to return to baseline after washout,CDK9 [10]; [15],36 h
same,time of partial rebound of CDK9 levels after washout,CDK9 [10]; [15],≤ 12 h
same,time to complete CDK9 degradation,"CDK9 [10]; MOLT4 cells, 250 nM",2 h
same,persistence of CDK9 degradation,"CDK9 [10]; MOLT4 cells, 250nM time course",at least 24 hours
same,concentration inducing complete CDK9 degradation,"CDK9 [10]; MOLT4 cells, 6-hour treatment",250 nM
same,concentration at which CDK9 degradation decreases (hook effect),"CDK9 [10]; MOLT4 cells, 6 hours",≥ 5 µM
same,IC50,CRBN−/− MOLT4 cells,3630 nM
same,IC50,CDK7/CycH/MNAT1,398 nM
same,CDK10 degradation,CDK10 [11],partial degradation
same,"percent inhibited PCTAIRE1,PCTAIRE3 (Lys2) labeling","PCTAIRE1,PCTAIRE3; CRBN−/− MOLT4 cells",11.4%
same,"percent inhibited PCTAIRE1,PCTAIRE3 (Lys2) labeling","PCTAIRE1,PCTAIRE3; Wildtype MOLT4 cells",16.3%
same,IC50,CDK2/CycA,62 nM
same,time to induction of apoptosis (PARP and Caspase-3 cleavage),MOLT4 cells [6],≤ 4 h
same,viability after washout,"MOLT4 cells [7]; 250nM, 6 hours treatment then washout, 72 hours of growth",more profound decrease in viability after washout compared to NVP-2 or SNS-032
same,IC50,"MOLT4 cells [7]; Homo sapiens, MOLT-4, 72 h",50 nM
same,MCL-1 protein level,MCL-1,loss of MCL-1
same,CDK1 mRNA level relative to DMSO-treated,CDK1 mRNA,around 20%
same,CDK9 abundance in proteome-wide analysis,CDK9 [12],most depleted protein out of 4512 proteins
same,phosphorylation of RNA Pol II CTD Serine 2,[8],inhibited phosphorylation of Serine 2 in a concentration and time-dependent manner
same,IC50,CDK9/CycT1,4 nM
same,"percent inhibited PCTAIRE2,PCTAIRE3 (Lys1) labeling","PCTAIRE2,PCTAIRE3; CRBN−/− MOLT4 cells",16%
same,"percent inhibited PCTAIRE2,PCTAIRE3 (Lys1) labeling","PCTAIRE2,PCTAIRE3; Wildtype MOLT4 cells",22.1%
same,CDK7 mRNA level relative to DMSO-treated,CDK7 mRNA,around 20%
same,IC50,CDK1/CycB,171 nM
same,inhibition of proliferation compared to SNS-032,[13],more potent inhibition of proliferation as compared to SNS-032
